Compound activity (PubChem BioAssay)
The list is not random: actives were taken first. Their share in the collection is about 2.3%.
TAAR1 antagonist: antagonists of human TAAR1; Q96RJ0; CHO RD-HGA16 TAAR1, Fluo-8 calcium fluorescence, antagonist; inhibition, % at 3 µM; actives 1.5% (n = 360,000);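 active = inhibition above a per-plate cutoff, the mean inhibition of test compounds on that plate plus 3 SD, cut at about 49% in these data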;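 note: 0% = DMSO plus EC80 beta-PEA response and 100% = DMSO alone without agonist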
Target sequence (Q96RJ0 whole entry, looked up): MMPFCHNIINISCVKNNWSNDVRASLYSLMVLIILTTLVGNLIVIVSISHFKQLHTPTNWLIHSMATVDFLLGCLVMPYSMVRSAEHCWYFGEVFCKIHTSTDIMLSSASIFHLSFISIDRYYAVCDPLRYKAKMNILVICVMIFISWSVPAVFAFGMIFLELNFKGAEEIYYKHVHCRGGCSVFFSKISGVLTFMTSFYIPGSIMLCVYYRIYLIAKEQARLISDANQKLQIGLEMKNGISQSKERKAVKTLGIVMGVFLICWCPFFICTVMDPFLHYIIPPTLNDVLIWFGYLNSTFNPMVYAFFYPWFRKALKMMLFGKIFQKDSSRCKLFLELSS
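System: CHO RD-HGA16 cells bearing hTAAR1. Reagent: EC80 β-phenethylamine stimulus. Schedule: seeding 17-24 h prior, 75-min 37 °C, 30-min RT dye loading. Signal: Fluo-8 intracellular calcium dye fluorescence, real-time kinetic reads. Read-out: % inhibition from peak post-agonist over basal fluorescence ratio. Benchmarks: vehicle wells and EC80 agonist wells. Replicates: n of 1.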
OXTR ag: agonists of human oxytocin receptor. P30559. CHO-OTR cells, Fluo-8 calcium fluorescence; normalized: DMSO 0%, oxytocin 100%. activation, % at 3 µM. AID 2435. actives 0.32% (n = 320,000);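 active = activation above the mean of all tested compounds plus 3 SD, cutoff set per screening run, cut at about 20% in these data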;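 note: peak over basal fluorescence ratio from a 100 s FLIPR kinetic read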
OXTR potentiator: potentiates the human oxytocin receptor response; P30559; CHO-OTR cells, Fluo-8 calcium fluorescence, potentiator mode; 0% = oxytocin EC15, 100% = EC100; activation, % at 3 µM; actives 0.061% (n = 320,000); AID 2445;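 active = activation above that plate's cutoff, the mean activation of tested compounds plus 3 SD, cut at about 6.6% in these data, passing the limit was not always enough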;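 note: 100% uses oxytocin at 75 nM as the full agonist control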
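Replication – single well per compound, singlicate · Assay system – CHO cell line stably expressing human OTR · Timing – 6 min pre-incubation, 100 s read · Measure – normalized max/min fluorescence ratio, % activation · Doses – 3.0 µM, one dose · Detection – Fluo-8 calcium dye fluorescence · Probe or stimulus – oxytocin near EC15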
TAAR1 agonist: human TAAR1 agonism | Q96RJ0 | activation, % at 3 µM | CHO RD-HGA16 TAAR1, Fluo-8 calcium fluorescence; vehicle wells 0%, saturating PEA agonist 100% | actives 0.99% (n = 360,000);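 active = activation above the mean activation of all test compounds in the run plus 3 SD, cut at about 38% in these data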
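Test system: RD-HGA16 (CHO) cells co-expressing Gα16 and hTAAR1 | Doses: Single dose, 3 µM | Schedule: 17-24 h seeding, 75 min 37 °C dye, 30 min RT | Evaluation: % activation from peak over basal fluorescence ratio, DMSO-to-PEA scaled | Technique: Kinetic Fluo-8 calcium fluorescence | Benchmarks: Low control DMSO, high control PEA (EC100)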
V1aR counter: V1a receptor agonism, counter-screen for OXTR agonists; P37288; CHO-V1R cells, Fluo-8 calcium fluorescence, agonist mode; 0% DMSO, 100% 3 nM vasopressin; activation, % at 3 µM; actives 0.25% (n = 320,000); AID 2797;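 active = activation above the mean activation of all tested compounds plus 3 SD, per screening run, cut at about 20% in these data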;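 note: signal is peak over basal fluorescence ratio across a 100 second FLIPR read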
Active calls of the source: *; . = not tested or not shown.

SMILES	TAAR1 antagonist	OXTR ag	OXTR potentiator	TAAR1 agonist	V1aR counter
COc1ccccc1CNc1nc(NCc2ccccc2)nc2ccsc12	95*	.	.	50*	.
CC(C)(C)n1nc(C2CC2)cc1NC(=O)Nc1ccccc1	2	.	.	3	.
CCOC(=O)c1c(S(=O)(=O)NCC(=O)Nc2cc(C)ccn2)c(C)n(C)c1C	-22	0	-11	2	0
CN1CCc2c(sc(NC(=O)CS(=O)(=O)c3ccc(F)cc3)c2C(N)=O)C1	-32	0	2	1	1
C=CC[C@H](CC(=O)NCCO)C(=O)N[C@H](COC(=O)[C@@H](CC=C)CC(=O)OC(C)(C)C)Cc1c[nH]c2ccccc12	34	0	-3	10	0
C/C(=N/NS(=O)(=O)c1ccc(Br)cc1)c1ccc(NC(=O)c2ccc(C)o2)cc1	11	6	-11	38*	3
N#C/C(=C/c1ccc(N2CCCCCC2)o1)c1cccc(F)c1	17	3	-4	9	1
NS(=O)(=O)c1ccc(CCn2c(=S)[nH]c3ccccc3c2=O)cc1	61*	1	-3	38*	3
CCCOc1c(OC)cccc1C1CC(=O)Nc2cc3c(cc21)OCO3 (centres undefined)	3	0	-4	11	-1
O=C(Nc1nnc(C2CC2)s1)c1ccc(Cl)c(S(=O)(=O)N2CCc3ccccc3C2)c1	57*	6	-9	10	10
O=C(CN1CCN(S(=O)(=O)c2ccccc2)CC1)NCc1ccccc1	-1	1	-7	0	0
Cc1nn(-c2ccccc2)c(C)c1NC(=O)COC(=O)/C=C/c1ccccc1	60*	0	-13	19	2
COc1cc(C(=O)COC(=O)c2ccc3c(c2)OCCO3)cc(OC)c1OC	-1	.	.	9	.
C=CC[C@@H](CC(=O)N(CCO)Cc1ccccc1)C(=O)N[C@H](COC(=O)[C@@H](CC=C)Cc1ccc(F)cc1)Cc1c[nH]c2ccccc12	59*	1	-9	14	2
O=c1c2ccccc2nc(/C=C/c2cccc([N+](=O)[O-])c2)n1CCO	9	0	-15	14	0
COc1ccccc1-c1nc(C(=O)NCC2CCCO2)cc2c1[nH]c1ccccc12 (centres undefined)	.	2	-8	.	0
O=C(Nc1ccon1)Nc1ccccc1C(F)(F)F	5	-1	-2	-1	0
O=C(O)c1ccc(NC(=O)c2cn(-c3ccccc3)nc2-c2ccc(F)cc2)cc1	59*	0	-19	5	0
CN(c1ccc(OCC(=O)OCC(=O)Nc2ccc([N+](=O)[O-])cc2)cc1)S(=O)(=O)c1cccs1	60*	.	.	41*	.
OCCCc1nc2n(n1)C(c1ccccc1)C=C(c1ccc(F)cc1)N2 (centres undefined)	7	-1	-7	0	0
COC(=O)[C@]12C[C@H](CC(=O)NCc3ccc(OC)c(OC)c3)C(=O)N(Cc3ccccc3)C1=C[C@H](C1CCCC1)O[C@@H]2C	-24	.	.	-1	.
O=C(Cn1sc2ccccc2c1=O)Nc1ccc(Br)cc1	24	.	.	39*	.
Cc1ccc(N=c2ssnc2Cl)cc1	16	2	-11	41*	2
CCCNS(=O)(=O)c1ccc(CCC(=O)Nc2cc(Cl)ccc2Oc2ccccc2)cc1	69*	.	.	9	.
CN1c2ccccc2C(=O)/C(=C\Nc2ccc(F)cc2F)S1(=O)=O	-21	-1	-7	1	0
SMILES	TAAR1 antagonist	OXTR ag	OXTR potentiator	TAAR1 agonist	V1aR counter
O=C(COC(=O)c1ccc(O)cc1)Nc1ccc2c(c1)OCCO2	1	0	-6	19	0
Cc1nc([N+](=O)[O-])cn1CC(Cl)Cn1cc([N+](=O)[O-])nc1C	-16	.	.	2	.
COC(=O)c1sc(-c2ccc(Cl)cc2)cc1NC(=O)/C=C/C(=O)O	-14	22*	-17	4	15
CCOC(=O)C(Cc1ccc(NC(=O)/C(=C\c2ccccc2)NC(=O)c2ccccc2)cc1)N1C(=O)c2ccccc2C1=O (centres undefined)	19	0	-6	5	2
COc1ccc(C2CC(c3cccs3)=NN2c2ccc(C=O)cc2)cc1 (centres undefined)	46	24*	-9	21	28*
c1cncc(-c2nc(NCC3COc4ccccc4O3)c3ccccc3n2)c1 (centres undefined)	54*	-1	-7	14	0
Cc1cc(Cl)ccc1NC(=S)NCC(O)c1ccccc1 (centres undefined)	9	3	-20	6	3
CCOC(=O)C1C(=O)CC(C)(O)C(C(=O)OCC)C1/C=C/c1ccccc1 (centres undefined)	56*	.	.	9	.
CC(C)C12NC(=O)NC(=O)N1CCS2 (centres undefined)	-19	.	.	2	.
CC(C)(C)c1ccc(C2(C)NC(=O)N(CC(=O)NCc3cccs3)C2=O)cc1 (centres undefined)	-22	-1	-5	5	2
COc1ccc(OCCSc2nc3ccccc3n2CC(=O)O)cc1	5	2	2	15	0
COc1ccc(NC(=O)c2ccc(COc3ccccc3Br)o2)cc1OC	80*	0	-14	4	1
S=C(NCCc1ccc(Cl)cc1)Nc1ccc(Cl)cc1Cl	49*	2	-11	2	5
Cc1ccc(OCC(=O)N2CCc3ccccc3C2)c(C)c1	3	-2	-20	42*	-2
CC(C)C[C@@H]1COc2cccc(NCCO)c2S(=O)(=O)N1	-11	.	.	2	.
CC(=O)NC(=S)Nc1ccccc1N1CCN(C(=O)c2ccccc2)CC1	6	1	-4	15	1
CCN1C(=O)N/C(=C/c2ccc(Sc3ccc(C)cc3)o2)C1=O	65*	-1	-14	18	5
O=C(c1ccco1)N1CCN(C(c2ccccc2Cl)c2nnnn2Cc2cccs2)CC1 (centres undefined)	59*	4	-7	27	4
Cc1cc(C)c(S(=O)(=O)N2CCN(C(=O)c3cc(=O)[nH]c4ccccc34)CC2)c(C)c1	52*	1	-9	43*	6
Cc1ccc(C(=O)OCC(=O)N(CCc2ccccc2)Cc2ccccc2)cc1S(=O)(=O)N1CCOCC1	50*	-1	-8	4	2
CCCCN1C(=O)C(CC(=O)NCCc2ccccn2)CC(C(=O)N(C)C)=C1C (centres undefined)	-15	.	.	22	.
COc1ccnc(Oc2cccc(C(F)(F)F)c2)c1C(=O)N/C=N/OCc1ccccc1F	54*	3	-4	19	5
CC(C)=CCc1c(O)ccc(C(=O)Cc2ccccc2)c1O	26	2	-18	40*	2
Cc1ccc(NC(=O)c2cc(-c3cccs3)nc3ccccc23)nc1	53*	-2	-6	10	-1
